SENP8 block-1: SENP8 (human) protease inhibition. recombinant SENP8, Nedd8 substrate fluorescence. inhibition, % at 20 µM. 0.64% of 360,000 active. AID 602440; in the data active = inhibition mostly above about 40%, no sharp cut-off; inactive = mostly below about 27%
SENP8 block-2: inhibitors of human SENP8 protease | Q96LD8 | purified SENP8, Z-RLRGG-aminoluciferin cleavage, luminescence | inhibition, % at 10 µM | 1.2% of 330,000 active; in the data active = inhibition above about 50%
NRP1-CendR mod: NRP-1/CendR interaction modulation; FAM-RPARPAR peptide binding to NRP-1, fluorescence polarization; AID 602438; inhibition, % at 25 µM; O14786; 0.85% of 360,000 active;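 active = inhibition or corrected inhibition above about 18%, plus a signal ratio from 0.5 to 1.5, limit read from the data, passing the limit was not always enough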
Target sequence (O14786 whole entry, looked up): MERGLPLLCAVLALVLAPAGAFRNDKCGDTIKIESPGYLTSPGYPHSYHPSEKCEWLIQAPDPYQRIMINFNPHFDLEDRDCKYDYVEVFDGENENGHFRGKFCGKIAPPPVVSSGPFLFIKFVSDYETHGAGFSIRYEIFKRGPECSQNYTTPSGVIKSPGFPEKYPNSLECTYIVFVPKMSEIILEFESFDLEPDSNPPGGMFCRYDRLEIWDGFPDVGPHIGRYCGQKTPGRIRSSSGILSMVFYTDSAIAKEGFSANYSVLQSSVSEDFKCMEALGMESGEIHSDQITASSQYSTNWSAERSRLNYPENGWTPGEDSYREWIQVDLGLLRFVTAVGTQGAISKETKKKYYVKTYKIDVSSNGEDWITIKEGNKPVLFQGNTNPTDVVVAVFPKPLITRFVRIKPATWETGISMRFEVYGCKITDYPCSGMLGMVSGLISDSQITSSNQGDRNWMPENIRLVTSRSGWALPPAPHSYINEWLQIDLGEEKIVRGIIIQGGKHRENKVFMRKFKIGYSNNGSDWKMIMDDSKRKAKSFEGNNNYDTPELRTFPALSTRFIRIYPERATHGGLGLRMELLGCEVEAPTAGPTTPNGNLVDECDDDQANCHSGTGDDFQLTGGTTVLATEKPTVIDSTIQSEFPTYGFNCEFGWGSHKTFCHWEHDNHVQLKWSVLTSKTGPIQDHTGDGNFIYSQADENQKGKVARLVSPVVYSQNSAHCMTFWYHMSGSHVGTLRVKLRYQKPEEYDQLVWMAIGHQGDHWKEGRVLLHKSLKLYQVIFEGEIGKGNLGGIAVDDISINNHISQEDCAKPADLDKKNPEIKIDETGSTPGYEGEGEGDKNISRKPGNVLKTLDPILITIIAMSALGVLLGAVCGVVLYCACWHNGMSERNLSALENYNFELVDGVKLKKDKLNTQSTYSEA
SENP1 FRET inh: inhibitors of human SENP1 SUMO protease catalytic domain; AID 624204; inhibition, % at 10 µM; Q9P0U3; recombinant SENP1 catalytic domain, CyPet-SUMO1-YPet FRET cleavage; 0.21% of 360,000 active;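 active = inhibition at least 30% at 10 µM, raw YFP signal under a set limit, fluorescence ratio 0.5 to 1.5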;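 also: 0% = enzyme with DMSO and 100% = no enzyme wells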
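Controls: no-enzyme wells low, DMSO-plus-enzyme wells high control. Test system: human recombinant His6-tagged SENP1 catalytic domain enzyme. Reagent: SFCypet-SUMO1-SFYpet FRET protein substrate, 25 nM final. Doses: one dose per compound, 10 µM, 0.5% DMSO. Detection: FRET, CFP and YFP emission. Timing: 50 min reaction at room temperature.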
SENP7 block: SENP7 protease inhibition; Q9BQF6; 1.5% of 330,000 active; recombinant SENP7, Z-RLRGG-aminoluciferin luminescence, 40 min; inhibition, % at 5 µM;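 active = inhibition above about 50% at the single test dose, limit read from the data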;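 also: plate controls were DMSO with enzyme for no effect and no enzyme buffer wells for full effect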
SENP6 inh: SENP6 protease inhibition | Q9GZR1 | Recombinant SENP6 catalytic domain, aminoluciferin luminescence | inhibition, % at 10 µM | 1.8% of 330,000 active | AID 2599;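 active = inhibition above about 50% at the single tested dose, limit read from the data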;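 also: plate controls were DMSO wells with enzyme for no effect and DMSO wells lacking enzyme for full effect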
SENP8 confirm: human SENP8 inhibition, confirmed. shares compounds with SENP7 block. Recombinant SENP8, Z-RLRGG-aminoluciferin luminescence, 60 min. inhibition, % at 12.5 µM. 40% of 6,200 active;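 active = mean inhibition across replicates above about 50%, limit read from the data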
SENP6 confirm: human SENP6 inhibition, confirmed; shares compounds with SENP7 block; recombinant SENP6, Z-RLRGG-aminoluciferin luminescence; inhibition, % at 12.5 µM; 58% of 6,200 active
SENP7 conf: human SENP7 inhibition, confirmed | shares compounds with SENP7 block | recombinant SENP7, Z-RLRGG-aminoluciferin luminescence, 40 min | inhibition, % at 12.5 µM | 69% of 6,200 active
Casp3 SENP sel: caspase-3 inhibition (SENP selectivity assay). inhibition, % at 12.5 µM. AID 488918. 60% of 6,200 active. purified caspase-3, Z-DEVD-aminoluciferin luminescence, 60 min. shares compounds with SENP7 block;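 active = mean inhibition above about 50%, limit read from the data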;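 also: plate controls were enzyme with DMSO for no effect and wells without caspase-3 for full effect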
Luc interf: interferes with luciferase luminescence in SENP counter-screen; shares compounds with SENP7 block; Pre-incubated SENP8/Z-RLRGG-aminoluciferin, luciferase luminescence interference; inhibition, % at 12.5 µM; 39% of 6,200 active; AID 488919;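 active = mean inhibition above about 50% when retested at one dose, limit read from the data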;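 also: plate controls were DMSO wells with completed reaction for no effect and substrate without enzyme for full effect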
Active calls of the source: *; nt = no result given. Most compounds without a hit are left out; they make up all but 3.3% or so of the library.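 The calls were made as follows, unless noted: active = mean inhibition above about 50% in the one-dose retest (limit read from the data); inactive = the rest.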

SMILES	SENP8 block-1	SENP8 block-2	NRP1-CendR mod	SENP1 FRET inh	SENP7 block	SENP6 inh	SENP8 confirm	SENP6 confirm	SENP7 conf	Casp3 SENP sel	Luc interf
CC1(C)Cc2c(sc(NC(=O)c3ccccc3)c2C(=O)O)CO1	-49	64*	-3	-2	44	-16	77*	69*	86*	82*	59*
O=C(Nc1ccc(SC(F)F)cc1)c1ccccc1F	16	20	4	0	17	50*	37	35	73*	41	63*
COc1ccc(C)cc1NC(=O)C1CCCN(S(=O)(=O)c2cccnc2)C1 (configuration not stated)	-3	60*	8	-1	5	3	6	6	8	4	4
Cc1nc(SCC(=O)NCC2CCCO2)c2c(C)c(C)sc2n1 (configuration not stated)	9	7	21	0	4	11	nt	nt	nt	nt	nt
O=C1CC(=O)N(c2ccccc2)c2ccccc21	10	1	-16	0	1	2	nt	nt	nt	nt	nt
Cn1cccc1-c1nc2ccc(NC(=O)c3ccco3)cc2[nH]1	-75	-13	4	1	-16	-23	nt	nt	nt	nt	nt
CCOC(=O)c1ccc(NC(=O)N2CCc3ccccc32)cc1	17	77*	1	2	96*	91*	-13	81*	95*	76*	23
Cc1ccc(C(=O)/C=C/Nc2ccc3c(c2)OCO3)cc1	-30	-4	2	-21	60*	38	15	15	26	23	6
COc1ccccc1N1CCN(C(=O)c2ccc3ncsc3c2)CC1	-2	nt	-7	1	nt	nt	nt	nt	nt	nt	nt
COc1cc(SC)ccc1C(=O)Nc1ccc(Cl)cn1	-7	87*	0	3	96*	14	-1	0	2	0	-3
O=c1ccc2nc3ccccc3sc-2c1	7	nt	14	3	nt	nt	nt	nt	nt	nt	nt
CC(c1nc2ccccc2[nH]1)n1c(=O)c(-c2ccco2)nc2ccccc21 (configuration not stated)	-432	nt	-83	-18	nt	nt	nt	nt	nt	nt	nt
Cc1ccc(O)c(/C=N/NC(=O)c2[nH]ncc2Br)c1	11	89*	-4	2	93*	77*	25	21	39	38	42
Cc1ccc(-c2nc(N/N=C/c3ccncc3)c3ccccc3n2)cc1	-68	89*	-13	-2	89*	88*	12	16	18	37	3
Fc1ccccc1COc1ccc(C(=S)N2CCCC2)cc1	8	64*	-4	0	48	58*	45	35	60*	26	32
O=C(c1cccc(C(F)(F)F)c1)N1CCC(=O)N(C(CO)Cc2ccccc2)CC1 (configuration not stated)	15	1	7	-2	-2	-18	nt	nt	nt	nt	nt
O=c1oc(-c2cccs2)nc2sc3c(c12)CCCC3	-37	74*	-5	-73	89*	75*	47	49	46	70*	20
O=C(O)/C(=C\c1ccc(-c2ccccc2[N+](=O)[O-])o1)c1ccccc1	2	48	-26	1	0	58*	60*	66*	74*	59*	54*
Cc1cc(C(=O)CSc2nnc3ccccn23)c(C)n1-c1ccccc1	6	37	-18	-2	52*	62*	35	36	79*	79*	61*
Cc1ccc(-c2cc(C(=O)N/N=C/c3c[nH]c4ccccc34)n[nH]2)o1	-55	-3	-4	-2	1	-5	nt	nt	nt	nt	nt
O=C(Oc1ccc(-c2cnc3ccccc3n2)cc1)c1ccc(Br)o1	-47	42	-11	2	75*	51*	13	22	24	64*	20
CCCCn1c(N)c(N(CC(C)C)C(=O)c2ccc(OC)c(S(=O)(=O)N3CCOCC3)c2)c(=O)[nH]c1=O	7	nt	12	1	nt	nt	nt	nt	nt	nt	nt
CCOC(=O)c1sc(/N=C/c2ccc(O)cc2O)cc1C	-33	94*	-75	-1	9	96*	78*	98*	101*	83*	44
O=C1C=C(Nc2ccccc2C(=O)O)c2ccccc2C1=O	33	86*	20	-3	44	86*	-8	93*	82*	46	37
O=C(CC(Nc1ccc(Cl)cc1)C(=O)O)c1ccccc1 (configuration not stated)	-108	77*	5	-26	81*	92*	42	86*	78*	67*	35
SMILES	SENP8 block-1	SENP8 block-2	NRP1-CendR mod	SENP1 FRET inh	SENP7 block	SENP6 inh	SENP8 confirm	SENP6 confirm	SENP7 conf	Casp3 SENP sel	Luc interf
C[C@H](CO)N1C[C@H](C)[C@H](CN(C)C(=O)NC2CCCCC2)Oc2cc(-c3cccnc3)ccc2S1(=O)=O	17	nt	-12	2	nt	nt	nt	nt	nt	nt	nt
O=C(O)c1ccc(N/N=C/c2cc3c(cc2[N+](=O)[O-])OCO3)cc1	20	16	-4	1	-7	-8	nt	nt	nt	nt	nt
CC(=O)c1cccc(NC(=O)c2cccc3c(-c4cccnc4)coc23)c1	11	nt	-16	2	nt	nt	nt	nt	nt	nt	nt
CC1=CC(=C(C#N)c2nc3ccccc3s2)C=C(C)N1CC1CCCO1 (configuration not stated)	34	26	-12	-35	18	82*	-4	-5	-1	9	4
COc1ccc2c(c1OC)C(=O)OC2Nc1nc(-c2cc3cc([N+](=O)[O-])ccc3oc2=O)cs1 (configuration not stated)	11	52*	-58	5	65*	60*	-7	-9	2	22	5
Cc1cc(C(=O)CN2C(=O)c3ccccc3S2(=O)=O)c(C)n1-c1ccccc1	17	6	-5	-13	2	0	nt	nt	nt	nt	nt
CC(C)(C)C(=O)c1cnc(Nc2ccccc2Cl)s1	-390	79*	3	-11	83*	90*	86*	90*	97*	75*	83*
CCOC(=O)C1=CCN(S(=O)(=O)c2ccc(Cl)cc2)C1c1ccc(C)cc1 (configuration not stated)	12	nt	-1	-3	nt	nt	nt	nt	nt	nt	nt
Cc1cccc(C(=O)Nc2sc(C)c(-c3ccccc3)c2C#N)c1	-47	24	-1	-25	33	60*	30	40	54*	31	8
CCOc1ccc(C(=O)/C=C/c2ccc(SC)cc2)cc1	-140	-3	-12	-27	-13	9	nt	nt	nt	nt	nt
CC(=O)Nc1ccc(/C=C2\CCc3ccccc3C2=O)cc1	10	34	-8	-6	44	56*	40	46	34	20	18

Bioassay records from PubChem.
